Most compounds without a hit are left out; they make up all but 4.7% or so of the library.
MPTP inh: blocks calcium-induced mitochondrial swelling; isolated mouse mitochondria, Ca2+ swelling absorbance, 30 min; inhibition, % at 10 µM; hit rate 1.4% among 360,000; AID 602449;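 active means inhibition of 50% or more, scaled per plate between neutral and stimulator controls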;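 further: 0% = DMSO wells given calcium and 100% = 1 mM EGTA wells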
NR3A LBD binder: modulates the human NR3A ligand-binding domain; NR3A LBD differential scanning fluorimetry, Tm shift; 0% = protein alone, 100% = glycine-bound protein; Tm shift relative to glycine control, % at 25 µM; hit rate 2.5% among 340,000; AID 1259313;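 active means melting temperature shift of at least 10% of the positive control shift, at one fixed dose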
ADAM17 inh: ADAM17 inhibition, QFRET primary screen; inhibition, % at 6.95 µM; hit rate 0.83% among 370,000; recombinant ADAM17, EDANS/DABCYL FRET peptide cleavage;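 active means inhibition above the mean of compounds lying between control limits plus 3 SD, set per campaign, cut at about 8.5% in these data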;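 further: 0% = DMSO-only wells as the low control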
MT1-MMP act inh: blocks activation of human MT1-MMP. P50281. HT1080 RFP-PRO-GFP cells, GFP/RFP ratio fluorescence, overnight; percent of plate control window, DMSO zero. GFP/RFP ratio change, % at 20 µM. hit rate 0.061% among 360,000. AID 651647;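 active means GFP/RFP ratio change of at least 30% with cell ATP level not reduced by more than half and red fluorescence within 50% of control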
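Assay system – RFP-PRO-GFP reporter HT1080 cells · Compound dosing – single dose of 20 µM compound, 1% DMSO final · Incubation – overnight compound exposure at 37 °C · Measure – GFP/RFP fluorescence ratio · Benchmarks – DMSO wells and RFP-L50D-GFP cells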
SKN-1 block: blocks SKN-1 activity in C. elegans; AID 624304; C. elegans VP596 Pgst-4::GFP/RFP ratio, acrylamide-induced, 24 h; hit rate 0.49% among 360,000; inhibition, % at 21.8 µM;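 active means interference check ratio from 0.5 to 1.5 plus GFP to RFP signal ratio inhibition reaching or exceeding a fixed threshold, cut at about 30% in these data, passing the limit was not always enough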
ADAM10 inh: ADAM10 inhibition, QFRET primary screen | recombinant ADAM10, EDANS/DABCYL FRET peptide cleavage, 3 h | hit rate 0.62% among 370,000 | inhibition, % at 7 µM | AID 720582 | O14672;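 active means inhibition above a per-campaign cutoff equal to the mean of compounds falling between control-based bounds plus 3 SD, cut at about 20% in these data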;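 further: 0% = DMSO wells while the 100% control is not disclosed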
Target sequence (O14672 214-748 limits assumed): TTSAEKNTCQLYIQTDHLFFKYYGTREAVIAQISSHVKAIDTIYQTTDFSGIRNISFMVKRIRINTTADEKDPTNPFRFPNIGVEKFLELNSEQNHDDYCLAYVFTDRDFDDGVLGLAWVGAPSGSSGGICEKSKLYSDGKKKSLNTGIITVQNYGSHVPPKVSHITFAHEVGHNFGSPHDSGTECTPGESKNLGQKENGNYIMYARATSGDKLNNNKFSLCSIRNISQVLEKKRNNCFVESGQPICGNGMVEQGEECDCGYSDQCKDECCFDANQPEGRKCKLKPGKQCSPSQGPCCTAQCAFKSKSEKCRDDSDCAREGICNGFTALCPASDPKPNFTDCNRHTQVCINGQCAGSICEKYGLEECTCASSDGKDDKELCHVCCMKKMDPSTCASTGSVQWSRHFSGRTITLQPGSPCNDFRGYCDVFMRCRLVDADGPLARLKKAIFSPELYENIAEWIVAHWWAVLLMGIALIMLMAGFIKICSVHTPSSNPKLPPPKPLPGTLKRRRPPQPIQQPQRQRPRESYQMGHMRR
* hit, by the source's call; . = no result shown.

SMILES | MPTP inh | NR3A LBD binder | ADAM17 inh | MT1-MMP act inh | SKN-1 block | ADAM10 inh
Cc1cccnc1Nc1nc(-c2ccc(O)cc2)cs1 | 0 | 30* | 2 | 4 | 7 | 2
COc1ccc2nc(Nc3ccccc3)sc2c1 | 0 | 30* | 3 | 5 | 21 | 3
O=C(Nc1ccccc1)c1nc[nH]c1C(=O)NCCCCCCNC(=O)c1[nH]cnc1C(=O)Nc1ccccc1 | 0 | 14* | 4 | 2 | 10 | -74
Cc1cccc(N=C2NC(=O)/C(=C/C=C/c3ccco3)S2)c1 | 8 | 3 | 3 | -2 | -3 | 18
CCN1CCN(c2ccc(S(=O)(=O)N3CCCCC3)cc2NC(=O)Cc2ccc(Cl)c(Cl)c2)CC1 | 14 | -3 | . | 6 | -14 | .
Cc1ccc(N2CCN(S(=O)(=O)c3ccc4oc(=O)ccc4c3)CC2)c(C)c1 | 2 | -2 | -3 | 3 | 43* | -4
O=C(Nc1ccccc1)N1CCN(c2nc(-c3ccccc3)ns2)CC1 | 35 | 0 | 2 | 7 | 4 | 5
O=c1cc(-c2ccc(O)c(O)c2)oc2ccc3ccccc3c12 | 5 | 25* | -4 | 7 | 21 | -3
N#CCc1ccc(NC(=O)c2ccc(CN3CCc4ccccc4C3)cc2)cc1 | 0 | 1 | -4 | -1 | 1 | -3
Cc1ccc(NS(=O)(=O)c2ccc(Cl)c(N=Nc3c(O)[nH]c(=O)[nH]c3=O)c2)cc1Cl | 0 | 11* | -4 | 8 | -8 | -4
CCOc1cc(C=C2C(=O)c3ccccc3C2=O)ccc1OCC(=O)Nc1ccc(C)cc1 | 0 | 14* | 0 | -5 | -3 | 4
C=CC[C@H](CC(=O)N(CCO)Cc1ccccc1)C(=O)N[C@H](COC(=O)[C@H](CC=C)CC(=O)OC(C)(C)C)Cc1ccccc1 | 0 | 0 | 6 | -18 | 18 | 13
CCCN(CC(=O)Nc1ccccc1OC)C(=O)c1ccc2ncsc2c1 | 0 | 1 | -4 | 5 | -6 | -3
CC(=O)NS(=O)(=O)c1ccc(Nc2ccc([N+](=O)[O-])c3nonc23)cc1 | 4 | -1 | 2 | -45 | 35* | 4
O=C(O)c1ccc(N2CC3CC(C2)c2cccc(=O)n2C3)c(NC(=S)Nc2ccc(Cl)cc2Cl)c1 (stereo not drawn) | 0 | -1 | 0 | 1 | 16 | -1
C=CCSc1nc(Oc2ccccc2)c2sccc2n1 | 2 | 15* | 4 | 6 | 7 | 9
CC(=O)Nc1ccc(C(=O)N/N=C/c2cc(Br)cc(Br)c2O)cc1 | 0 | 19* | -1 | -11 | -1 | -8
COCCn1c(SCC(=O)N2CCCCC2)nc2c([nH]c3ccccc32)c1=O | 0 | -3 | -1 | -2 | 5 | -8
O=C(OCc1ccc(Cl)c(Cl)c1)c1cccnc1Cl | 2 | 1 | 2 | -2 | 25 | 6
CCCCCOc1ccccc1C(=O)NCCC(=O)O | -3 | -3 | 7 | 0 | 38* | 1
COc1ccc(Cl)cc1-c1nc(-c2ccc(NC(=O)c3cccs3)cc2)no1 | 1 | 35* | . | 7 | -8 | .
O=C1CN(c2ccccc2Cl)C(=O)CN1c1ccccc1Cl | 1 | 1 | 2 | 1 | -13 | 15
COc1cc(-c2nc3n(n2)C(c2ccncc2)C(C(N)=O)=C(C)N3)cc(OC)c1OC (stereo not drawn) | -1 | -1 | 3 | 7 | 0 | 14
NC(=O)NC(=O)COC(=O)c1ccc(Cl)c(S(=O)(=O)N(Cc2ccccc2)c2ccc(Cl)cc2)c1 | 1 | 7 | 3 | 5 | 5 | 14
Cn1c(SCC(=O)N2CCOCC2)nnc1-c1ccncc1 | 1 | 2 | -4 | 0 | 7 | -7
SMILES | MPTP inh | NR3A LBD binder | ADAM17 inh | MT1-MMP act inh | SKN-1 block | ADAM10 inh
Cc1cc(C)c(S(=O)(=O)/N=C2\C=CC(=O)C(Cl)=C2)c(C)c1 | 0 | 12* | . | 6 | -7 | .
O=C(Nc1cc(-c2ccccc2)[nH]n1)c1ccccc1 | 0 | -1 | 4 | -1 | 37* | -8
CC(C)(C)C(=O)Nc1nc2ccc(S(C)(=O)=O)cc2s1 | 0 | -1 | 1 | 4 | -2 | -2
CC(Nc1nc(-c2ccc(Cl)cc2)cs1)c1nc2cc(Cl)c(N3CCCCC3)cc2n1CCOCCO (stereo not drawn) | 0 | 5 | 7 | 2 | 5 | 22*
O=[N+]([O-])c1cc(C(F)(F)F)ccc1Oc1cccnc1[N+](=O)[O-] | 0 | 0 | 6 | 6 | 6 | 2
CCc1ccc2oc(=O)cc(CN3CCOCC3)c2c1 | 0 | 10* | -3 | 2 | -1 | 2
CCN(CC)c1ccc(N)cc1S(=O)(=O)Nc1ccccc1OC | 2 | -1 | 4 | 1 | 5 | 4
C=C(CN(C)C)C(=O)c1cc(C)ccc1C | -2 | 11* | -4 | 8 | -24 | -14
CC(NC(=O)CSCc1ccc(Br)cc1)c1ccccc1 (stereo not drawn) | -1 | 1 | -2 | 1 | -13 | -5
CCOC(=O)Cc1csc(NC(=O)CN(C)S(=O)(=O)c2cccc3cccnc23)n1 | -1 | -2 | -3 | -4 | 4 | 0
COc1ccc(/C=N/Nc2nc3ccccc3o2)cc1O | -1 | -4 | -2 | 2 | -8 | -12
CCN(CC)S(=O)(=O)c1ccc(NC(=O)C(C)N(c2ccccc2)S(C)(=O)=O)cc1 (stereo not drawn) | 0 | 0 | 2 | 1 | -11 | 17
C[C@@H]1CN([C@H](C)CO)C(=O)CCCn2nncc2CO[C@H]1CN(C)S(=O)(=O)c1ccc(F)cc1 | -1 | . | -1 | 4 | -18 | -28
COc1cccc(Nc2nnc(SCN3C(=O)c4ccccc4C3=O)s2)c1 | 2 | -1 | 0 | 4 | 11 | 5
COCCN(C(=O)CSc1nnc(-c2ccc(Cl)cc2)o1)c1c(N)n(CC(C)C)c(=O)[nH]c1=O | -1 | -2 | 4 | -2 | 6 | 11
COc1ccc(Cl)cc1C(=O)Nc1ccc2c(c1)OCO2 | 4 | 28* | -4 | -8 | 6 | -6
O=C(O)CCc1ccc(-c2ccccc2)n1NC(=O)c1ccco1 | -2 | -1 | -8 | 2 | 39* | -20
c1coc(CNC2CCCCCCC2)c1 | -1 | 11* | -1 | 0 | 10 | 3
Nc1nc(-c2ccccc2)cn1N | -5 | 11* | -10 | 0 | 14 | -13
O=C(NC12CC3CC(CC(C3)C1)C2)c1cc([N+](=O)[O-])ccc1N1CCOCC1 | -1 | 13* | 0 | 0 | 11 | 5
CN(C(=O)Cc1noc2ccccc12)c1ccccc1 | 0 | 12* | -2 | 1 | -4 | 3
COc1ccccc1/C=N/NC(=O)c1ccccc1NS(=O)(=O)c1ccc(C)cc1 | 8 | 0 | -2 | 2 | -4 | -10
COC(=O)c1cc(Br)c(=O)n(Cc2ccco2)c1 | -2 | 0 | -3 | 0 | -8 | -1
CN(C)S(=O)(=O)N1CCN(C(=O)c2cccc(Br)c2)CC1 | -1 | 11* | 1 | 1 | 19 | 3
